Data set [1] is described as follows: Selectivity index, ratio of CC50 for African green monkey Vero cells to MIC for Antitubercular activity against Mycobacterium tuberculosis H37Rv. The data set is classed as toxicity. The settings on record: read-out: Selectivity Index. The essentials: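 Selectivity index calculated as Vero CC50 (MTT, 72 h) divided by the H37Rv MIC from the resazurin broth microdilution assay.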

Data set [2] can be described thus: Cytotoxicity against African green monkey vero cells assessed as reduction in cell viability measured after 72 hrs by MTT assay. The data set is classed as cell-based. The settings on record: chlorocebus sabaeus. The essentials: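 Vero cells seeded at ~10³ cells/well and grown 24 h at 37 °C, 5% CO₂, then exposed to compound (100 to 5 mg/l) for 72 h. MTT was added […] for 4 h and formazan dissolved in DMSO. CC50 is the lowest concentration giving 50% viability reduction. Doxorubicin was the positive control, run in triplicate.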
Background: Formazan colour is commonly taken as a measure of viable cells.

For data set [3], the system named is Mycobacterium tuberculosis. The data set can be described thus: Antimycobacterial activity against Mycobacterium tuberculosis H37Rv ATCC 27294 assessed as reduction in bacterial growth incubated for […] by broth microdilution assay. The data set is classed as functional. (Broth dilution looks for growth in wells or tubes with falling amounts of substance.)

For another data set, the system named is Mycobacteroides chelonae. The experiment in a line: Antimycobacterial activity against Mycobacterium chelonae ATCC 35752 assessed as visible growth inhibition incubated for 16 to 18 hrs. It is filed as functional, organism-based. The settings on record: time 16-18 hrs.
Data set [4] has as its system Mycobacterium tuberculosis. The experiment in a line: Antimycobacterial activity against Mycobacterium tuberculosis H37Rv assessed as reduction in CFU at 10 times MIC concentration measured up to 6 days by time kill assay. To be noted: time day <=6. The data set is classed as functional, organism-based. In short, it runs like this:
(§1)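 Time-kill: H37Rv at ~10⁵ CFU/mL in 96-well plates with compound at 1x or 10x MIC, 37 °C for 6 days. At time-points, samples were serially two-fold diluted in normal saline and plated on 7H11 agar with OADC. Colonies were counted after […] at 37 °C, and CFU/mL was plotted against time with and without compound.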

Data set [5] concerns Mycobacteroides abscessus. The experiment in a line: Antimycobacterial activity against Mycobacterium abscessus ATCC 19977 assessed as visible growth inhibition incubated for 16 to 18 hrs. The settings on record: time 16-18 hrs. It is filed as functional, organism-based.
Data set [6] concerns Mycolicibacterium fortuitum. The data set can be described thus: Antimycobacterial activity against Mycobacterium fortuitum ATCC 6841 assessed as visible growth inhibition incubated for 16 to 18 hrs. The data set is classed as functional, organism-based. To be noted: time 16-18 hrs.
For data set [7], the system named is Mycobacterium tuberculosis. The data set can be described thus: Antitubercular activity against Mycobacterium tuberculosis H37Rv assessed as bacterial growth inhibition after 7 days by broth microdilution assay. The data set is classed as functional. To be noted: 168 h, dose 0.03-64 µg/ml, time 7 day. In short, it runs like this: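 Compounds were tested in broth microdilution from 64 downward, incubated 37 °C for 7 days, then resazurin (PrestoBlue) added. MIC is the lowest concentration preventing the blue-to-pink change, run in triplicate, reporting the value obtained at least twice of three.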

The test system of data set [8] is Mycobacterium tuberculosis. The data set can be described thus: Antimycobacterial activity against Mycobacterium tuberculosis H37Rv assessed as reduction in CFU at MIC concentration measured up to 6 days by time kill assay. The data set is classed as functional, organism-based. To be noted: time day <=6. In short, it runs like this:
as §1

In data set [9] the test system is Mycobacterium tuberculosis. The experiment in a line: Antimycobacterial activity against Mycobacterium tuberculosis H37Ra. It is filed as functional.

Converted amounts (≈) assume the structure as drawn. The source made the active and inactive calls.

In the case of `CCCOc1ccc(C(=O)/C=C/c2ccc(C(=O)Nc3cccc(-c4cc(C(=O)OC)no4)c3)cc2)cc1`, in data set [1], the selectivity ratio was > 320. Further, the CC50 at 72 h in [2] was > 40 µg/mL. Besides, the MIC in [3] and in data set [7] was 0.12 µg/mL (≈ 0.235 µM) throughout. Further, the outcome (in the data set on Mycobacteroides chelonae; in data set [5]; in [6]) was inactive. In addition, in data set [4], the result was Active.
Consider `CCOc1ccc(C(=O)/C=C/c2ccc(C(=O)Nc3cccc(-c4cc(C(=O)OC)no4)c3)cc2)cc1`, for which the selectivity ratio in data set [1] was > 160. The CC50 at 72 h in data set [2] was > 40 µg/mL. Besides, the MIC in data set [3] and in data set [7] was 0.25 µg/mL (≈ 0.504 µM) in each case. For the same compound, the outcome (in the data set with Mycobacteroides chelonae; in data set [5]; in data set [6]) was inactive. Also, the outcome in data set [4] and in data set [8] was Active.
As to `COC(=O)c1cc(-c2ccc(NC(=O)c3ccc(/C=C/C(=O)c4ccc(Cl)cc4)cc3)cc2)on1`, the selectivity ratio in [1] is > 1330. Moreover, the CC50 at 72 h in [2] is > 80 µg/mL. The MIC in data set [3] and in [7] was 0.06 µg/mL (≈ 0.123 µM) throughout. The result (in the data set with Mycobacteroides chelonae; in [5]; in data set [6]) was inactive.
For the compound `COc1cc(/C=C/c2cc(/C=C/c3ccc(OC)c(OC)c3)no2)ccc1O`, the MIC in data set [9] stood at 0.09 µg/mL (≈ 0.237 µM).

For orientation: CC50 means the concentration at which the toxic effect on the cells reaches its halfway point. Broadly, the MIC is the smallest concentration in the dilution series that meets the test's criterion for growth inhibition.

Values taken from ChEMBL document CHEMBL4823271, “Synthesis and structure-activity relationship of new chalcone linked 5-phenyl-3-isoxazolecarboxylic acid methyl esters potentially active against drug resistant Mycobacterium tuberculosis” (Eur J Med Chem, 2021).
